Compound activity from PubChem BioAssay.
Pf Dd2 inh – P. falciparum Dd2 growth inhibitors, primary screen, SYBR Green fluorescence, single dose replicates; 72 h; hits give low values; activity change, % at 10 µM; 2.3% of 94,000 active; AID 1159554, 2015; in the data active = activity change below about -80%; inconclusive = no clear call, values can overlap the other calls
T cruzi growth-1 – T. cruzi intracellular proliferation inhibitors, primary screen, cell-based, beta-gal Tulahuen parasites, NIH3T3 host, luminescence | AID 624255, 2012 | T. cruzi beta-gal in NIH3T3, GalScreen luminescence, 90 h | inhibition, % at 8.34 µM | 5.9% of 77,000 active;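 active = mean inhibition above about 93%, with at least 55% of replicates each passing it, limit read from the data, passing the limit was not always enough; inconclusive = only one of those two conditions holds; inactive = neither condition holds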
IDH1 mut inh – inhibitors of IDH1 R132H reductase, primary screen, biochemical, plate reader, single point; Isocitrate dehydrogenase [NADP] cytoplasmic (Homo sapiens), O75874; diaphorase/resazurin fluorescence, 60 min; inhibition, % at 10 µM; 0.18% of 70,000 active; AID 624101, 2012; in the data active = inhibition above about 34%; inconclusive = no clear call, values can overlap the other calls; inactive = below about 11%;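 also: 0% = DMSO and 100% = no enzyme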
Target sequence (O75874 whole entry R132H): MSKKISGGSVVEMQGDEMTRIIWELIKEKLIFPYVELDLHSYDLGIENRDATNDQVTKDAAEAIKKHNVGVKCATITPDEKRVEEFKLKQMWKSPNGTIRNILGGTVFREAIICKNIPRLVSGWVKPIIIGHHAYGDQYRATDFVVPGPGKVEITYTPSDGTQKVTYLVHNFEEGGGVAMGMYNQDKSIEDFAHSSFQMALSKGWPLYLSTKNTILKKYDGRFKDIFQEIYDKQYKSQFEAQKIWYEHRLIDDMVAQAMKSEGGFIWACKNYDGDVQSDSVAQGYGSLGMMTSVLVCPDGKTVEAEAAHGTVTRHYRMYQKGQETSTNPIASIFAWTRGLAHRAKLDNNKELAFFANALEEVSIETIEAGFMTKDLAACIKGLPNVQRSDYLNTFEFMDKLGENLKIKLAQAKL
GASC1 inh – inhibitors of GASC-1 (KDM4C) histone demethylase, primary screen, biochemical, single concentration HTS | Lysine-specific demethylase 4C (Homo sapiens), Q9H3R0 | inhibition, % at 12.5 µM | GST-KDM4C 2-372, H3K9me3 peptide, LANCE TR-FRET | AID 720574, 2013 | 0.15% of 96,000 active;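 active = mean replicate inhibition above about 25%, with at least 55% of replicates also reaching it, limit read from the data, passing the limit was not always enough; inconclusive = only one of those two conditions met; inactive = neither condition met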
Target sequence (Q9H3R0 2-372 limits assumed): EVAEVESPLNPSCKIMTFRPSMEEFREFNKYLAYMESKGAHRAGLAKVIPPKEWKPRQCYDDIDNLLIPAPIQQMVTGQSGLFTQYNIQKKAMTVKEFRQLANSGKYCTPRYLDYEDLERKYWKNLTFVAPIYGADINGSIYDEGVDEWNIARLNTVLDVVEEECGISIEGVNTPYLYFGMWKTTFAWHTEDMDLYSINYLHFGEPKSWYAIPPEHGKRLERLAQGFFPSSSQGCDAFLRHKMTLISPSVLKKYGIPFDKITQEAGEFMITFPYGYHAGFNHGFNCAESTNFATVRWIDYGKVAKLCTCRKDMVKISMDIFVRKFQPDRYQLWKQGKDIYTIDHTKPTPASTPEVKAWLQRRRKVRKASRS
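Test system: N-terminal GST-fused human GASC-1 (KDM4C) fragment, residues 2-372; quantity: GASC-1 enzyme at 10 nM final in reaction; dosing: single dose; schedule: 30 min demethylation and 1 h detection at room temperature; signal: LANCE TR-FRET, excitation 340 nm, emissions 618 and 671 nm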
T cruzi growth-2 – T. cruzi intracellular proliferation inhibitors, confirmation, cell-based, NIH3T3 host, beta-gal parasite, luminescence, cherry-pick; shares compounds with T cruzi growth-1; T. cruzi beta-gal in NIH3T3, GalScreen luminescence, 90 h; inhibition, % at 8.35 µM; 72% of 5,600 active;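 active = mean replicate inhibition above about 95% and at least 55% of replicates individually reaching it, limit read from the data; inconclusive = only one of the two criteria is met; inactive = neither criterion is met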
T cruzi growth-3 – inhibitors of intracellular T. cruzi replication, confirmation, NIH3T3 host cells, beta-gal parasites, cherry-pick, set 2 | inhibition, % at 2.09 µM | T. cruzi beta-gal in NIH3T3, GalScreen luminescence, 90 h | 21% of 5,600 active | shares compounds with T cruzi growth-1 | AID 651740, 2012;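 active = mean inhibition above about 95%, with at least 55% of replicates also reaching it, limit read from the data; inconclusive = meets just one of the two conditions; inactive = meets neither condition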;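 also: plate controls were neutral control median for no effect and positive control median for full effect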
3T3 cytotox – cytotoxicity in mouse NIH/3T3 fibroblasts, confirmation, cytotoxicity control for T. cruzi proliferation inhibitor project, cell-based, cherry-pick, single point; shares compounds with T cruzi growth-1; NIH/3T3 viability, CellTiter-Glo ATP luminescence, 90 h; 14% of 5,600 active; AID 651742, 2012; cytotoxicity (signal decrease), % at 8.35 µM;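 active = mean signal decrease across replicates above about 35% based on untreated-well scatter, with enough replicates individually passing, limit read from the data; inconclusive = no rule stated though some were filed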;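 also: 0% = median of neutral control wells and 100% = median of positive control wells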
3T3 cytotox 2 – NIH/3T3 fibroblast cytotoxicity, confirmation, cytotoxicity control, cell-based, cherry-pick, single point, set 2. NIH/3T3 viability, CellTiter-Glo ATP luminescence, 90 h. inhibition, % at 24.9 µM. AID 651744, 2012. shares compounds with T cruzi growth-1. 56% of 5,600 active;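 active = mean loss of cell viability signal at or above a set limit, and enough replicates individually reaching it; inconclusive = meets only the mean limit or only the replicate share; inactive = meets neither condition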;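 also: 0% = median of neutral control wells and 100% = median of positive control wells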
An asterisk follows results filed as active; ? = inconclusive; . = no result shown. A selection: hits, their analogues and other compounds. The true share with any hit is near 5.8%.

SMILES | Pf Dd2 inh | T cruzi growth-1 | IDH1 mut inh | GASC1 inh | T cruzi growth-2 | T cruzi growth-3 | 3T3 cytotox | 3T3 cytotox 2
CCCC#Cc1ccc2c(c1)O[C@H](CN(C)Cc1ccncc1)[C@@H](C)CN([C@@H](C)CO)S2(=O)=O | -73.7 | 121.4* | 0.6 | 21.9 | 105.6* | 100.6* | 42.2* | 104.0*
O=C(Cn1ccc([N+](=O)[O-])n1)NCc1ccccn1 | . | . | 0.3 | . | . | . | . | .
CCC(Sc1nc(C)cc(C)n1)C(=O)Nc1ccc(-c2nc3ccc(C)cc3s2)cc1 (centres undefined) | . | . | 0.2 | . | . | . | . | .
CC(C)(C)OC(=O)Nc1cccc(/C=N/NC(=O)c2ccccc2O)c1 | . | . | -0.2 | . | . | . | . | .
O=S(=O)(c1cccs1)N1CCCCN2[C@H](C1)[C@H](c1ccc(C3=CCCCC3)cc1)[C@@H]2CO | 2.2 | 119.8* | . | . | 108.9* | 74.4 | 4.6 | ?
C[C@@H]1CN([C@@H](C)CO)C(=O)c2cc(NC(=O)c3ccccc3)ccc2O[C@@H](C)CCCCO[C@H]1CN(C)S(=O)(=O)c1ccc(F)cc1 | ? | . | 0.4 | 0.4 | . | . | . | .
COc1ccc(S(=O)(=O)Nc2ccc3c(c2)C(=O)N([C@@H](C)CO)C[C@H](C)[C@H](CN(C)S(=O)(=O)c2ccc(OC)cc2)OCCCC[C@H](C)O3)cc1 | -65.4 | 100.9* | . | 0.2 | 110.7* | 16.6 | -0.4 | -10.0
C[C@@H]1CN([C@H](C)CO)C(=O)c2cccc(NC(=O)Nc3ccccc3)c2O[C@H]1CN(C)Cc1ccc(C(F)(F)F)cc1 | -34.5 | 62.6 | 3.9 | 0.7 | . | . | . | .
COc1ccccc1NC(=O)N1CCCCN2[C@H](C1)[C@@H](c1ccc(-c3cccc(C)c3)cc1)[C@@H]2CO | -67.3 | 76.7 | . | -1.0 | . | . | . | .
C[C@H]1CN([C@@H](C)CO)S(=O)(=O)c2ccc(C#Cc3ccccn3)cc2O[C@H]1CN(C)Cc1ccccc1 | -63.4 | 112.5* | 0.1 | -2.4 | 108.7* | 75.8 | 16.7 | 26.1
C/C=C/c1cnc2c(c1)C(=O)N([C@H](C)CO)C[C@H](C)[C@@H](CN(C)Cc1ccc3c(c1)OCO3)O2 | -42.6 | . | 0.0 | 1.2 | . | . | . | .
CCC(=O)N1CC[C@H]2[C@@H]1c1cc(-c3cccc(OC)c3)ccc1N(C)[C@H]2CO | -1.2 | 99.1* | . | 0.2 | 101.3* | 76.7 | 11.4 | -4.0
CN(C)C(=O)c1cccc(-c2ccc3c(c2)[C@@H]2[C@@H](CCN2C(=O)C2CCOCC2)[C@@H](CO)N3)c1 | 4.0 | 94.1 | . | 1.2 | . | . | . | .
COc1ccc(-c2cc3ccccc3oc2=O)cc1NC(=O)COc1ccc(Cl)cc1C | . | . | 2.2 | . | . | . | . | .
C[C@@H]1CCCCO[C@@H](CN(C)C(=O)Nc2ccc3c(c2)OCO3)[C@@H](C)CN([C@H](C)CO)C(=O)c2cc(NC(=O)CCCN(C)C)ccc2O1 | 9.2 | 110.7* | . | 0.3 | ? | 11.8 | 4.8 | 7.2
Cc1noc(C)c1C(=O)N(C)C[C@H]1OCc2ccccc2-c2ccccc2C(=O)N([C@H](C)CO)C[C@H]1C | -9.8 | ? | . | 0.0 | 75.4 | 4.0 | -7.0 | 9.6
CCN(C[C@@H]1[C@@H](c2ccc(-c3ccccc3)cc2)[C@H](CO)N1C(C)=O)C(C)=O | -9.8 | ? | . | 0.1 | -49.9 | -11.6 | -3.4 | -21.5
Cc1nnc(SCC(=O)c2ccc3c(c2)OCCO3)s1 | . | . | 0.4 | . | . | . | . | .
COc1ccccc1-n1nnnc1SCC(=O)Nc1ccc(Br)cc1 | . | . | -0.2 | . | . | . | . | .
CCCC#Cc1ccc([C@H]2[C@@H](C#N)N(C(=O)CN3CCOCC3)[C@@H]2CO)cc1 | 8.7 | 104.5* | . | 1.2 | 98.1* | 52.0 | -11.9 | 4.3
CC(C)CC#Cc1ccc2c(c1)O[C@H](CN(C)C(=O)NC1CCCC1)[C@H](C)CN([C@H](C)CO)S2(=O)=O | -10.8 | 120.4* | -0.2 | 0.0 | 102.7* | 93.2 | 18.2 | 103.7*
O=C(C[C@H]1C[C@H]2c3cc(NC(=O)NC4CCCCC4)ccc3O[C@H]2[C@@H](CO)O1)NCc1ccccc1 | 0.0 | 97.4* | 0.2 | -2.9 | 58.7 | 9.9 | 12.9 | 8.4
Cc1cc(C)c(NC(=O)CN(c2ccc(Br)cc2)S(C)(=O)=O)c(C)c1 | . | . | 0.4 | . | . | . | . | .
O=C(Nc1ccccc1)N1CCCCN2[C@@H](CO)[C@@H](c3ccc(-c4ccccc4F)cc3)[C@@H]2C1 | -36.6 | 94.9 | . | -2.1 | . | . | . | .
COc1ccccc1-c1ccc([C@H]2[C@H](CO)N3CCCCN(C(=O)c4cccnc4)C[C@@H]23)cc1 | -14.6 | 97.5* | . | -0.1 | ? | 69.9 | ? | 39.4*
COc1cccc(-c2ccc([C@@H]3[C@H](CO)N4CCCCN(C(=O)NC(C)C)C[C@@H]34)cc2)c1 | 0.7 | 101.8* | . | -1.0 | 105.4* | 51.5 | -2.6 | 48.0*
N#Cc1ccccc1CSc1nc(N)cc(=O)[nH]1 | . | . | 0.5 | . | . | . | . | .
O=C(NCCN1CCCCC1)[C@H]1N[C@H]2c3ccc(-c4ccncc4)c(=O)n3C[C@H]2[C@@H]1CO | -1.1 | 101.8* | . | -1.6 | -43.0 | -1.2 | -5.2 | -21.4
C[C@@H]1CCCCO[C@H](CN(C)CC2CC2)[C@H](C)CN([C@@H](C)CO)C(=O)c2cc(NC(=O)Nc3cccc4ccccc34)ccc2O1 | -79.7 | 81.1 | . | -2.2 | . | . | . | .
CC(C)NC(=O)N(C)C[C@@H]1OCCCC[C@H](C)Oc2ccc(NC(=O)Nc3ccc(C(F)(F)F)cc3)cc2C(=O)N([C@@H](C)CO)C[C@@H]1C | -46.7 | ? | 1.1 | -1.1 | 108.7* | 77.8 | 12.2 | -0.5
